In ChEMBL document CHEMBL1149360, “Synthesis of 2-amino-4-(7-azaindol-3-yl)pyrimidines as cyclin dependent kinase 1 (CDK1) inhibitors” (Bioorg Med Chem Lett, 2006):

Experiments:
[1] = target: Cyclin-dependent kinase 1/cyclin B (Homo sapiens, UniProt P06493); experiment: Inhibition of CDK1/cyclinB by Flashplate assay; type: protein-complex assay
Summary of the method: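 CDK1 complexed with cyclin B phosphorylated a biotinylated histone-H1 peptide substrate using ³³P-γ-ATP. The substrate was immobilized in a Flashplate format, and inhibition was read as reduced ³³P incorporation into the substrate.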

HeLa = experiment: Antiproliferative activity against human HeLa cell line assessed as incorporation [14C]thymidine; type: functional, cell-based
Summary of the method: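 HeLa cervical carcinoma cells. Proliferation was read as ¹⁴C-thymidine incorporation into cellular DNA, and the IC₅₀ for inhibition of proliferation was derived from that.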

Row | SMILES | IC50 [1] [µM] | IC50 (HeLa) [µM]
1 | N[C@H]1CC[C@H](Nc2nccc(-c3c[nH]c4ncccc34)n2)CC1 | 0.002 | 0.001
2 | CN(C)CCn1cc(-c2ccnc(NC3CCCCC3)n2)c2cccnc21 |  | 8.9
3 | Cc1cc(CCN2CCCCC2)ccc1Nc1nccc(-c2c[nH]c3ncccc23)n1 | 0.001 | 0.003
4 | Clc1ccccc1Nc1nccc(-c2c[nH]c3ncccc23)n1 | 0.009 | 0.14
5 | Cc1[nH]c2ncccc2c1-c1ccnc(N[C@H]2CC[C@H](N)CC2)n1 | 0.28 | 0.13
6 | c1cnc2[nH]cc(-c3ccnc(NCC4CCCCC4)n3)c2c1 |  | 0.368
7 | CCc1ccccc1Nc1nccc(-c2c[nH]c3ncccc23)n1 |  | 0.292
8 | Cn1cc(-c2ccnc(NC3CCCCC3)n2)c2cccnc21 | > 10 | 52.1
9 | CS(=O)(=O)n1cc(-c2ccnc(NC3CCCCC3)n2)c2cccnc21 |  | 0.393
10 | Fc1ccccc1Nc1nccc(-c2c[nH]c3ncccc23)n1 |  | 0.092
11 | c1ccc(Nc2nccc(-c3c[nH]c4ncccc34)n2)cc1 |  | 0.382
12 | Cc1cc(CCN2CCCC2)ccc1Nc1nccc(-c2c[nH]c3ncccc23)n1 | 0.0006 | 0.003
13 | CC(=O)n1cc(-c2ccnc(NC3CCCCC3)n2)c2cccnc21 |  | 0.023
14 | c1cnc2[nH]cc(-c3ccnc(NC4CCCCC4)n3)c2c1 |  | 0.031
15 | FC(F)(F)c1ccccc1Nc1nccc(-c2c[nH]c3ncccc23)n1 |  | 0.392

Continued, values first:

Row | IC50 [1] [µM] | IC50 (HeLa) [µM] | SMILES
16 | 0.003 |  | Cc1ccccc1Nc1nccc(-c2c[nH]c3ncccc23)n1
17 |  | 0.35 | COc1ccccc1Nc1nccc(-c2c[nH]c3ncccc23)n1
18 |  | 0.955 | Oc1ccccc1Nc1nccc(-c2c[nH]c3ncccc23)n1
19 | 0.0019 | 0.003 | Cc1cc(CCN2CCOCC2)ccc1Nc1nccc(-c2c[nH]c3ncccc23)n1
20 | 0.013 | 0.095 | Brc1ccccc1Nc1nccc(-c2c[nH]c3ncccc23)n1
21 |  | 0.22 | Cc1ccc(Nc2nccc(-c3c[nH]c4ncccc34)n2)cc1
22 | 0.0006 | 0.011 | Cc1cc(CCO)ccc1Nc1nccc(-c2c[nH]c3ncccc23)n1
